Assay results as given in ChEMBL document CHEMBL1147081, “Structure of the deacetylase LpxC bound to the antibiotic CHIR-090: Time-dependent inhibition and specificity in ligand binding” (Proc Natl Acad Sci U S A, 2007).
pKi: −log10 of the molar value.

What was measured:
[1] = target: UDP-3-O-acyl-N-acetylglucosamine deacetylase (Rhizobium leguminosarum bv. trifolii (strain WSM1325), UniProt C6ARS9, S214G/W206Q); experiment: Inhibition of Rhizobium leguminosarum LpxC W206Q/S214G mutant
Method in brief: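 Assays used 5 μM UDP-3-O-(R-3-hydroxymyristoyl)-N-acetylglucosamine substrate and varied inhibitor at constant 10% DMSO. An IC50 curve was fit to fractional activity (vi/vo), and Ki was derived with the Cheng–Prusoff relationship.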

[2] = target: T1, UDP-3-O-acyl-N-acetylglucosamine deacetylase (Escherichia coli K-12, UniProt P0A725); experiment: Inhibition of Escherichia coli LpxC
T1 sequence (P0A725 whole entry): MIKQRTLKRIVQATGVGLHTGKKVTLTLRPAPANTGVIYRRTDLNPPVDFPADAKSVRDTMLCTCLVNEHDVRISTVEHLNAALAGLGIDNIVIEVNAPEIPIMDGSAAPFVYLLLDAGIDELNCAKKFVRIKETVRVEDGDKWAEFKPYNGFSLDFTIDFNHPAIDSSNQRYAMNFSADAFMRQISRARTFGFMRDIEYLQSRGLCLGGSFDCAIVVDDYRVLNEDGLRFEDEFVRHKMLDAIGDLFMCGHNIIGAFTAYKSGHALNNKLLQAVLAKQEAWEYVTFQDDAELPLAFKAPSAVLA

[3] = target: UDP-3-O-acyl-N-acetylglucosamine deacetylase (Escherichia coli K-12, UniProt P0A725, G210S/Q202W); experiment: Inhibition of Escherichia coli LpxC Q202W/G210S mutant
[4] = Inhibition of Rhizobium leguminosarum LpxC

UDP-3-O-acyl-N-acetylglucosamine deacetylase (Escherichia coli K-12, UniProt P0A725, G210S/Q202W), sequence (P0A725 whole entry Q202W/G210S): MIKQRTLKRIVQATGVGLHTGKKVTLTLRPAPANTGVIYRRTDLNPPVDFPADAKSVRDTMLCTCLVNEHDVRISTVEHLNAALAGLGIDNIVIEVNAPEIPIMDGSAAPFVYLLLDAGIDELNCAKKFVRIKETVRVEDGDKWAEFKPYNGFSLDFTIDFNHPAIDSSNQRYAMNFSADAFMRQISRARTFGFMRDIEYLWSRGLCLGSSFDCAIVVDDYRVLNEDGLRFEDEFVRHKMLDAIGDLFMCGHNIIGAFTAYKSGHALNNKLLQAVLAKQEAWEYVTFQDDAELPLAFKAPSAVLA
UDP-3-O-acyl-N-acetylglucosamine deacetylase (Rhizobium leguminosarum bv. trifolii (strain WSM1325), UniProt C6ARS9, S214G/W206Q), sequence (C6ARS9 as listed by the source W206Q/S214G): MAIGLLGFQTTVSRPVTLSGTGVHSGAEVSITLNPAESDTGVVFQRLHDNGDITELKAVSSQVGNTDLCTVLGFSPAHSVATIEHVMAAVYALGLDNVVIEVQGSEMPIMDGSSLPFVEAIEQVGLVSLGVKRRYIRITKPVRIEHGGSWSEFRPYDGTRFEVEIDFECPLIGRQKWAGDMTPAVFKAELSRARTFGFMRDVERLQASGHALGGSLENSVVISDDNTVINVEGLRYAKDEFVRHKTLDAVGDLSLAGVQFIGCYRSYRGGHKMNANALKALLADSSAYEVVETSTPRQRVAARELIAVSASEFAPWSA

| SMILES | pKi [1] | pKi [2] | pKi [3] | pKi [4] |
| --- | --- | --- | --- | --- |
| CCCc1cc(C2=N[C@@H](C(=O)NO)CO2)cc(OC)c1OC | 3.96 | 7.28 | 6.47 | 3.42 |
| O=C(NO)[C@@H](Cc1ccc2ccccc2c1)NS(=O)(=O)c1ccc2ccccc2c1 | 6.15 | 7.16 | 7.07 | 5.24 |
